# ChEMBL document CHEMBL1221395, “Synthesis, anticancer activity and mitochondrial mediated apoptosis inducing ability of 2,5-diaryloxadiazole-pyrrolobenzodiazepine conjugates” (Bioorg Med Chem, 2010)
# The source made the active and inactive calls. The calls are words filed in the database; no cut-off is given here.
# Columns and labels:
# [1] = Toxicity against SCID mouse; format: organism-based; settings: in vivo
# A-375 [2] = assay: Antitumor activity against human A375 cells assessed as upregulation of p53 protein level at 4 uM after 24 hrs by Western blotting; format: functional, cell-based
# How it was run: (§1)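 A375 cells treated at 4 µM for 24 h. Lysates cleared at 12,000 rpm for 10 min, and protein quantified by Bradford. 30 µg per lane run on 12% SDS-PAGE and transferred to PVDF. Blocked 2 h in TBST with 5% blocking powder. Primary antibody overnight at 4 °C, HRP secondary (1:2000) 1 h at room temperature. β-actin used as loading control; untreated cells as control.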
# A549 = assay: Cytotoxicity against human A549 cells after 24 hrs by WST-1 assay; format: functional; settings: A549, 24 h
# Mus musculus [3] = assay: Toxicity against SCID mouse assessed as mortality at 20 mg/kg, ip q4d on day 1, 5 and 9; format: organism-based; parameters: dose 20 mg/kg, route intraperitoneal; settings: in vivo
# How it was run: (§2)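 Male NOD-SCID mice carrying human prostate PC-3 xenografts were dosed at 20 mg/kg ip on days 1, 5 and 9 (q4d). Mortality and body weight were followed over days 1–31, alongside a control group and an adriamycin 5 mg/kg arm. Tumour weight was recorded over the same period.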
# Mus musculus [4] = assay: Toxicity against SCID mouse assessed as weight loss at 20 mg/kg, ip q4d on day 1, 5 and 9; format: organism-based; parameters: dose 20 mg/kg, route intraperitoneal; settings: in vivo; how it was run: as §2
# PC-3 [5] = assay: Antitumor activity against human PC3 cells xenografted in NOD-SCID mouse at 20 mg/kg, ip q4d on day 1, 5 and 9; format: functional, organism-based; parameters: dose 20 mg/kg
# How it was run: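 Human prostate cancer PC-3 xenografts in male NOD-SCID mice. Dosed 20 mg/kg intraperitoneally on days 1, 5 and 9 (q4d). Tumour weight and body weight/survival followed over about 31 days. Adriamycin 5 mg/kg and untreated groups served as comparators.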
# Calf thymus DNA = assay: Binding affinity to calf thymus DNA assessed as change in melting temperature after 18 hrs; format: nucleic-acid assay; settings: Bos taurus
# How it was run: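 Thermal melting with duplex CT-DNA (100 µM in phosphate) and ligand (20 µM), added from methanol stock, [PBD]/[DNA] 1:5, in 10 mM sodium phosphate + 1 mM EDTA, pH 7.00; incubated at 37 °C for 18 h. A260 monitored while heating at 1 °C/min over 40–90 °C. Tm taken from d(A260)/dT maxima, corrected for methanol; ΔTm = Tm(DNA+ligand) − Tm(DNA alone); at least three determinations.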
# PC-3 [6] = assay: Cytotoxicity against human PC3 cells after 24 hrs by WST-1 assay; format: functional; settings: PC-3, 24 h
# [7] = Cytotoxicity against human Gurav cells after 24 hrs by WST-1 assay; format: functional
# HOP-62 = assay: Cytotoxicity against human HOP62 cells after 24 hrs by WST-1 assay; format: functional; settings: HOP-62, 24 h
# [8] = Lipophilicity, log P of the compound; format: physicochemical; settings: octanol/water
# A-375 [9] = assay: Antitumor activity against human A375 cells assessed as upregulation of p21 protein level at 4 uM after 24 hrs by Western blotting; format: functional, cell-based; how it was run: as §1
# A-375 [10] = assay: Antitumor activity against human A375 cells assessed as upregulation of pRb protein level at 4 uM after 24 hrs by Western blotting; format: functional, cell-based; how it was run: as §1
# A-375 [11] = assay: Induction of apoptosis in human A375 cells assessed as increase in Bax protein level at 4 uM after 24 hrs by Western blotting; format: functional, cell-based; how it was run: as §1
# A-375 [12] = assay: Induction of apoptosis in human A375 cells assessed as increase in cytochrome C protein level at 4 uM after 24 hrs by Western blotting; format: functional, cell-based; how it was run: as §1
# A-375 [13] = assay: Induction of apoptosis in human A375 cells assessed as increase in PARP protein level at 4 uM after 24 hrs by Western blotting; format: functional, cell-based; how it was run: as §1
# A-375 [14] = assay: Induction of apoptosis in human A375 cells assessed as increase in Caspase 3 activation at 4 uM after 24 hrs by fluorimetry; format: functional, cell-based
# How it was run: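 A375 cells exposed to 4 µM compound. Cell lysate incubated with DEVD-AFC substrate, with or without DEVD-CHO inhibitor, at 37 °C for 1 h in a fluorescent caspase-3 kit. Fluorescence read at excitation 400 nm, emission 505 nm.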
# KB = assay: Cytotoxicity against human KB cells by SRB assay
# [15] = Cytotoxicity against human DWD cells by SRB assay
# A2780 = assay: Cytotoxicity against human A2780 cells by SRB assay
# ZR-75-1 = assay: Cytotoxicity against human ZR-75-1 cells by SRB assay
# MCF7 = assay: Cytotoxicity against human MCF7 cells by sulforhodamine B assay
# SiHa = assay: Cytotoxicity against human SiHa cells after 24 hrs by SRB assay
# COLO 205 = assay: Cytotoxicity against human COLO205 cells after 24 hrs by SRB assay; settings: COLO 205, 24 h
# A-375 [16] = assay: Cell cycle arrest in human A375 cells assessed as accumulation at S phase after 24 hrs by FACS flow cytometry; parameters: concentration or dose not given beside the values
# A-375 [17] = assay: Cell cycle arrest in human A375 cells assessed as accumulation at G1 phase after 24 hrs by FACS flow cytometry; parameters: concentration or dose not given beside the values
# A-375 [18] = assay: Cell cycle arrest in human A375 cells assessed as accumulation at G2/M phase after 24 hrs by FACS flow cytometry; parameters: concentration or dose not given beside the values
# A-375 [19] = assay: Cell cycle arrest in human A375 cells assessed as accumulation at Sub-G1 phase after 24 hrs by FACS flow cytometry; parameters: concentration or dose not given beside the values
structure (smiles),measurement,setting,value
COc1ccc(-c2nnc(-c3ccc(OC)c(OCCCCCOc4cc5c(cc4OC)C(=O)N4CCC[C@H]4C=N5)c3)o2)cc1OC,MTD,[1],< 50 mg/kg
same,Activity,A-375 [2],Active
same,GI50,A549,< 100 nM
same,Activity,Mus musculus [3],Non-toxic
same,Activity,Mus musculus [4],Non-toxic
same,Activity,PC-3 [5],Active
same,ΔTm,Calf thymus DNA,5.8 °C
same,GI50,PC-3 [6],< 100 nM
same,GI50,[7],< 100 nM
same,GI50,HOP-62,< 100 nM
same,logP,[8],4.68
same,Activity,A-375 [9],Active
same,Activity,A-375 [10],Active
same,Activity,A-375 [11],Active
same,Activity,A-375 [12],Active
same,Activity,A-375 [13],Active
same,Activity,A-375 [14],Active
same,GI50,KB,< 100 nM
same,GI50,[15],< 100 nM
same,GI50,A2780,< 100 nM
same,GI50,ZR-75-1,< 100 nM
same,GI50,MCF7,< 100 nM
same,GI50,SiHa,< 100 nM
same,GI50,COLO 205,< 100 nM
same,Activity,A-375 [16],2.68%
same,Activity,A-375 [17],59.66%
same,Activity,A-375 [18],0.99%
same,Activity,A-375 [19],36.66%
